Assay results reported in ChEMBL document CHEMBL2384977, “Synthesis and biological evaluation of novel styryl benzimidazole derivatives as probes for imaging of neurofibrillary tangles in Alzheimer's disease” (Bioorg Med Chem, 2013).

Tests used:
Intestine [1] = test: Biodistribution in ddY mouse intestine at 13.2 to 20.6 kBq, iv measured at 60 mins by gamma counting analysis; type: ADME, organism-based; conditions: in vivo, 1 h
Procedure, shortened: (§1)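 Male ddY mice, 5 weeks old, received the 125I-labelled tracer (13.2–20.6 kBq) intravenously in the tail vein, in 100 µL saline containing ethanol. Animals were sacrificed at 2, 10, 30 and 60 min. Tissue radioactivity is expressed as %ID/g, mean (SD) of 5 animals.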

Spleen [2] = test: Biodistribution in ddY mouse spleen at 13.2 to 20.6 kBq, iv measured at 60 mins by gamma counting analysis; type: ADME, organism-based; conditions: in vivo, 1 h; procedure, shortened: as §1
Pancreas [3] = test: Biodistribution in ddY mouse pancreas at 13.2 to 20.6 kBq, iv measured at 60 mins by gamma counting analysis; type: ADME, organism-based; conditions: in vivo, 1 h; procedure, shortened: as §1
Heart [4] = test: Biodistribution in ddY mouse heart at 13.2 to 20.6 kBq, iv measured at 60 mins by gamma counting analysis; type: ADME, organism-based; conditions: in vivo, 1 h; procedure, shortened: as §1
Lung [5] = test: Biodistribution in ddY mouse lung at 13.2 to 20.6 kBq, iv measured at 60 mins by gamma counting analysis; type: ADME, organism-based; conditions: in vivo, 1 h; procedure, shortened: as §1
Stomach [6] = test: Biodistribution in ddY mouse stomach at 13.2 to 20.6 kBq, iv measured per organ at 60 mins by gamma counting analysis; type: ADME, organism-based; conditions: in vivo, 1 h
Procedure, shortened: (§2)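 Male ddY mice, 5 weeks old, were injected in the tail vein with the 125I tracer (13.2–20.6 kBq) in 100 µL saline containing ethanol. Sacrifice at 2, 10, 30 and 60 min. Stomach radioactivity is expressed as %ID per whole organ, mean (SD) of 5 animals.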

Brain [7] = test: Biodistribution in ddY mouse brain at 13.2 to 20.6 kBq, iv measured at 60 mins by gamma counting analysis; type: ADME, organism-based; conditions: in vivo, 1 h; procedure, shortened: as §1
Blood [8] = test: Biodistribution in ddY mouse blood at 13.2 to 20.6 kBq, iv measured at 60 mins by gamma counting analysis; type: ADME, organism-based; conditions: in vivo, 1 h; procedure, shortened: as §1
Liver [9] = test: Biodistribution in ddY mouse liver at 13.2 to 20.6 kBq, iv measured at 10 mins by gamma counting analysis; type: ADME, organism-based; conditions: in vivo; procedure, shortened: as §1
Kidney [10] = test: Biodistribution in ddY mouse kidney at 13.2 to 20.6 kBq, iv measured at 10 mins by gamma counting analysis; type: ADME, organism-based; conditions: in vivo; procedure, shortened: as §1
Intestine [11] = test: Biodistribution in ddY mouse intestine at 13.2 to 20.6 kBq, iv measured at 10 mins by gamma counting analysis; type: ADME, organism-based; conditions: in vivo; procedure, shortened: as §1
Spleen [12] = test: Biodistribution in ddY mouse spleen at 13.2 to 20.6 kBq, iv measured at 10 mins by gamma counting analysis; type: ADME, organism-based; conditions: in vivo; procedure, shortened: as §1
Pancreas [13] = test: Biodistribution in ddY mouse pancreas at 13.2 to 20.6 kBq, iv measured at 10 mins by gamma counting analysis; type: ADME, organism-based; conditions: in vivo; procedure, shortened: as §1
Heart [14] = test: Biodistribution in ddY mouse heart at 13.2 to 20.6 kBq, iv measured at 10 mins by gamma counting analysis; type: ADME, organism-based; conditions: in vivo; procedure, shortened: as §1
Lung [15] = test: Biodistribution in ddY mouse lung at 13.2 to 20.6 kBq, iv measured at 10 mins by gamma counting analysis; type: ADME, organism-based; conditions: in vivo; procedure, shortened: as §1
Stomach [16] = test: Biodistribution in ddY mouse stomach at 13.2 to 20.6 kBq, iv measured per organ at 10 mins by gamma counting analysis; type: ADME, organism-based; conditions: in vivo; procedure, shortened: as §2
Brain [17] = test: Biodistribution in ddY mouse brain at 13.2 to 20.6 kBq, iv measured at 10 mins by gamma counting analysis; type: ADME, organism-based; conditions: in vivo; procedure, shortened: as §1
Blood [18] = test: Biodistribution in ddY mouse blood at 13.2 to 20.6 kBq, iv measured at 10 mins by gamma counting analysis; type: ADME, organism-based; conditions: in vivo; procedure, shortened: as §1
Liver [19] = test: Biodistribution in ddY mouse liver at 13.2 to 20.6 kBq, iv measured at 30 mins by gamma counting analysis; type: ADME, organism-based; conditions: in vivo, 0.5 h; procedure, shortened: as §1
Kidney [20] = test: Biodistribution in ddY mouse kidney at 13.2 to 20.6 kBq, iv measured at 30 mins by gamma counting analysis; type: ADME, organism-based; conditions: in vivo, 0.5 h; procedure, shortened: as §1
Intestine [21] = test: Biodistribution in ddY mouse intestine at 13.2 to 20.6 kBq, iv measured at 30 mins by gamma counting analysis; type: ADME, organism-based; conditions: in vivo, 0.5 h; procedure, shortened: as §1
Spleen [22] = test: Biodistribution in ddY mouse spleen at 13.2 to 20.6 kBq, iv measured at 30 mins by gamma counting analysis; type: ADME, organism-based; conditions: in vivo, 0.5 h; procedure, shortened: as §1
Pancreas [23] = test: Biodistribution in ddY mouse pancreas at 13.2 to 20.6 kBq, iv measured at 30 mins by gamma counting analysis; type: ADME, organism-based; conditions: in vivo, 0.5 h; procedure, shortened: as §1
Heart [24] = test: Biodistribution in ddY mouse heart at 13.2 to 20.6 kBq, iv measured at 30 mins by gamma counting analysis; type: ADME, organism-based; conditions: in vivo, 0.5 h; procedure, shortened: as §1
Lung [25] = test: Biodistribution in ddY mouse lung at 13.2 to 20.6 kBq, iv measured at 30 mins by gamma counting analysis; type: ADME, organism-based; conditions: in vivo, 0.5 h; procedure, shortened: as §1
Stomach [26] = test: Biodistribution in ddY mouse stomach at 13.2 to 20.6 kBq, iv measured per organ at 30 mins by gamma counting analysis; type: ADME, organism-based; conditions: in vivo, 0.5 h; procedure, shortened: as §2
Brain [27] = test: Biodistribution in ddY mouse brain at 13.2 to 20.6 kBq, iv measured at 30 mins by gamma counting analysis; type: ADME, organism-based; conditions: in vivo, 0.5 h; procedure, shortened: as §1
Blood [28] = test: Biodistribution in ddY mouse blood at 13.2 to 20.6 kBq, iv measured at 30 mins by gamma counting analysis; type: ADME, organism-based; conditions: in vivo, 0.5 h; procedure, shortened: as §1
Liver [29] = test: Biodistribution in ddY mouse liver at 13.2 to 20.6 kBq, iv measured at 60 mins by gamma counting analysis; type: ADME, organism-based; conditions: in vivo, 1 h; procedure, shortened: as §1
Kidney [30] = test: Biodistribution in ddY mouse kidney at 13.2 to 20.6 kBq, iv measured at 60 mins by gamma counting analysis; type: ADME, organism-based; conditions: in vivo, 1 h; procedure, shortened: as §1
[31] = 1-Octanol-PBS buffer partition coefficient, log P of the compound at 0.37 MBq after 2 mins by gamma counting analysis; type: physicochemical
Brain [32] = test: Ratio of drug level in ddY mouse brain at 13.2 to 20.6 kBq, iv measured at 2 mins to drug level in ddY mouse brain at 13.2 to 20.6 kBq, iv measured at 60 mins; type: ADME, organism-based; conditions: in vivo
Procedure, shortened: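 Tail-vein injection of the 125I tracer (13.2–20.6 kBq, saline with ethanol) into male 5-week-old ddY mice. The ratio is brain uptake (%ID/g) at 2 min divided by brain uptake at 60 min, from groups of 5 animals.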

Brain [33] = test: Biodistribution in ddY mouse brain at 13.2 to 20.6 kBq, iv measured at 2 mins by gamma counting analysis; type: ADME, organism-based; conditions: in vivo; procedure, shortened: as §1
Stomach [34] = test: Biodistribution in ddY mouse stomach at 13.2 to 20.6 kBq, iv measured per organ at 2 mins by gamma counting analysis; type: ADME, organism-based; conditions: in vivo; procedure, shortened: as §2
Heart [35] = test: Biodistribution in ddY mouse heart at 13.2 to 20.6 kBq, iv measured at 2 mins by gamma counting analysis; type: ADME, organism-based; conditions: in vivo; procedure, shortened: as §1
Lung [36] = test: Biodistribution in ddY mouse lung at 13.2 to 20.6 kBq, iv measured at 2 mins by gamma counting analysis; type: ADME, organism-based; conditions: in vivo; procedure, shortened: as §1
Pancreas [37] = test: Biodistribution in ddY mouse pancreas at 13.2 to 20.6 kBq, iv measured at 2 mins by gamma counting analysis; type: ADME, organism-based; conditions: in vivo; procedure, shortened: as §1
Spleen [38] = test: Biodistribution in ddY mouse spleen at 13.2 to 20.6 kBq, iv measured at 2 mins by gamma counting analysis; type: ADME, organism-based; conditions: in vivo; procedure, shortened: as §1
Intestine [39] = test: Biodistribution in ddY mouse intestine at 13.2 to 20.6 kBq, iv measured at 2 mins by gamma counting analysis; type: ADME, organism-based; conditions: in vivo; procedure, shortened: as §1
Kidney [40] = test: Biodistribution in ddY mouse kidney at 13.2 to 20.6 kBq, iv measured at 2 mins by gamma counting analysis; type: ADME, organism-based; conditions: in vivo; procedure, shortened: as §1
Blood [41] = test: Biodistribution in ddY mouse blood at 13.2 to 20.6 kBq, iv measured at 2 mins by gamma counting analysis; type: ADME, organism-based; conditions: in vivo; procedure, shortened: as §1
Liver [42] = test: Biodistribution in ddY mouse liver at 13.2 to 20.6 kBq, iv measured at 2 mins by gamma counting analysis; type: ADME, organism-based; conditions: in vivo; procedure, shortened: as §1

For `Nc1ccc(/C=C/c2nc3ccc([125I])cc3[nH]2)cc1`, the Drug uptake (Intestine [1]) was 27.4 % ID/g, the Drug uptake (Spleen [2]) was 2.46 % ID/g and the Drug uptake (Pancreas [3]) was 1.43 % ID/g. The Drug uptake (Heart [4]) was 1.13 % ID/g, the Drug uptake (Lung [5]) was 1.44 % ID/g and the Drug uptake (Stomach [6]) was 4.37 %ID. For the same compound, the Drug uptake (Brain [7]) was 0.12 % ID/g, the Drug uptake (Blood [8]) was 1.24 % ID/g and the Drug uptake (Liver [9]) was 29.9 % ID/g. It also gave a Drug uptake (Kidney [10]) of 5.04 % ID/g, a Drug uptake (Intestine [11]) of 13.7 % ID/g and a Drug uptake (Spleen [12]) of 4.87 % ID/g. The Drug uptake (Pancreas [13]) was 1.93 % ID/g, the Drug uptake (Heart [14]) was 2.84 % ID/g and the Drug uptake (Lung [15]) was 3.55 % ID/g. It also gave a Drug uptake (Stomach [16]) of 4.13 %ID, a Drug uptake (Brain [17]) of 1.4 % ID/g and a Drug uptake (Blood [18]) of 2.72 % ID/g. The Drug uptake (Liver [19]) was 19.3 % ID/g, the Drug uptake (Kidney [20]) was 2.54 % ID/g and the Drug uptake (Intestine [21]) was 22.1 % ID/g. The Drug uptake (Spleen [22]) was 2.71 % ID/g, the Drug uptake (Pancreas [23]) was 0.69 % ID/g and the Drug uptake (Heart [24]) was 1.48 % ID/g. The Drug uptake (Lung [25]) was 1.62 % ID/g, the Drug uptake (Stomach [26]) was 3.6 %ID and the Drug uptake (Brain [27]) was 0.26 % ID/g. It also gave a Drug uptake (Blood [28]) of 1.57 % ID/g, a Drug uptake (Liver [29]) of 15.6 % ID/g and a Drug uptake (Kidney [30]) of 3.25 % ID/g. It also gave a logP at 2 min [31] of 1.88, a Ratio (Brain [32]) of 26.7 and a Drug uptake (Brain [33]) of 3.2 % ID/g. The Drug uptake (Stomach [34]) was 1.7 %ID, the Drug uptake (Heart [35]) was 8.31 % ID/g and the Drug uptake (Lung [36]) was 9.09 % ID/g. The Drug uptake (Pancreas [37]) was 4.99 % ID/g, the Drug uptake (Spleen [38]) was 5.5 % ID/g and the Drug uptake (Intestine [39]) was 4.09 % ID/g. It also gave a Drug uptake (Kidney [40]) of 10.6 % ID/g, a Drug uptake (Blood [41]) of 5.94 % ID/g and a Drug uptake (Liver [42]) of 29.4 % ID/g.
